Compound activity as filed in PubChem.
MC4R antagonist – blocks human MC4R cAMP signaling | MC4R-expressing cells, MTII-stimulated cAMP, LANCE TR-FRET | inhibition, % at 6.5 µM | 360,000 compounds, 0.48% hits | AID 540295;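 active = inhibition above its plate's cutoff, the mean of tested wells on that plate plus 3 SD, cut at about 29% in these data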;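 note: 0% = Melanotan II alone and 100% = Melanotan II plus saturating MCL0020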
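Material: human MC4R-expressing U2OS cells. Probe or stimulus: Melanotan II challenge. Dosing: 6.5 µM single dose. Times: 30-min compound, 1-h challenge, 1-h detection, room temperature. Technique: TR-FRET with Eu-cAMP and labeled anti-cAMP, 671 nm. Replication: singlicate.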
PfGluPho inh – PfG6PD (Plasmodium falciparum) enzyme inhibition; inhibition, % at 20 µM; 350,000 compounds, 0.78% hits; PfGluPho enzyme, NADPH resazurin-diaphorase fluorescence;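 active = inhibition reaching at least a set limit at 20 µM in the primary screen, cut at about 59% in these data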;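 note: 0% = DMSO wells with substrate and 100% = DMSO wells lacking glucose-6-phosphate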
MC4R ag barr – human MC4R agonism via beta-arrestin; activation, % at 8.9 µM; U2OS MC4R beta-arrestin complementation, luminescence; percent of melanotan II response, DMSO zero; P32245; AID 540308; 360,000 compounds, 0.98% hits;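 active = activation above a per-plate cutoff, the mean activation of sample wells on that plate plus 3 SD, cut at about 8% in these data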
B2AR ag – activates human beta-2 adrenergic receptor causing internalization. response, % (concentration not given with the values). 340,000 compounds, 0.43% hits. P07550. AID 504454. Am2.2-beta2AR cells, FAP receptor internalization, flow cytometry;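 active = response above a set limit, near 3 SD of response in nonfluorescent compounds, cut at about 42% in these data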
Target sequence (P07550 whole entry, looked up): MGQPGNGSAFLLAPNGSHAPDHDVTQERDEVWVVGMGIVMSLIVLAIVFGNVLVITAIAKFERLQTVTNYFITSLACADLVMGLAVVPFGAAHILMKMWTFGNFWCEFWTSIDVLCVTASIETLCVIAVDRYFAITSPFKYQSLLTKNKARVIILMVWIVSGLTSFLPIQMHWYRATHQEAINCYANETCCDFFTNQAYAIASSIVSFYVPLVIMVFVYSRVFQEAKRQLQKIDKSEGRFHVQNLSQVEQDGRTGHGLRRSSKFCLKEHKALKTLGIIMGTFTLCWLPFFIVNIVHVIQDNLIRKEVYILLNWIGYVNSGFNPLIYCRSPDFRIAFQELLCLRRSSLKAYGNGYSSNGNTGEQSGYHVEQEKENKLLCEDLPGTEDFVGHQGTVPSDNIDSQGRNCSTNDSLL
ABHD5-PLIN5 inh – blocks binding of human ABHD5 to perilipin-5 | inhibition, % at 4 µM | 360,000 compounds, 0.78% hits | AID 602281 | Split G. princeps luciferase complementation, luminescence, 4 h | Q00G26+Q8WTS1;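 active = inhibition above the mean inhibition across every tested compound plus 3 SD, cut at about 22% in these data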;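 note: 0% = DMSO only wells and the 100% control is not disclosed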
* hit, by the source's call. Shown are actives, neighbours in structure and some others; about 3% of the full set was active somewhere.

For O=c1[nH]c2ccc(S(=O)(=O)Nc3ccc(Cl)cc3)cc2[nH]1 the results were MC4R antagonist 3.2, PfGluPho inh -4.4, MC4R ag barr -0.3, B2AR ag -5.5 and ABHD5-PLIN5 inh 1.7.
`COc1ccc2oc(C)c(C(N)=O)c2c1` gave MC4R antagonist -8.2, PfGluPho inh -15.1, MC4R ag barr -0.1, B2AR ag -4.3 and ABHD5-PLIN5 inh -2.3.
O=C(Nc1cccc(-c2cnc3ccccc3n2)c1)c1cccc(NC(=O)c2ccco2)c1 was read as MC4R antagonist -1.1, PfGluPho inh 7.6, MC4R ag barr 34.7*, B2AR ag 13.8 and ABHD5-PLIN5 inh 14.7.
`COc1cc(/C=C2/C(=N)N3C=CSC3=NC2=O)ccc1OCCCOc1c(C)cccc1C` gave MC4R antagonist 1.8, PfGluPho inh -6.8, MC4R ag barr 8.4*, B2AR ag 12.1 and ABHD5-PLIN5 inh 3.2.
Screening CCCc1cc(=O)oc2cc(C)cc(OC(C)C(=O)NCc3ccccn3)c12 (centres undefined) returned MC4R antagonist -0.1, PfGluPho inh -11.1, MC4R ag barr -1.2, B2AR ag -1.5 and ABHD5-PLIN5 inh 0.7.
For C#CCOCCOCCOCCNc1nc(N2CCN(C(=O)CCCCCCCCCCNC(=O)Cn3cc(C[C@@H](C)O)nn3)CC2)nc(N2CCN(C(=O)CCCCCCCCCCNC(=O)[C@H](CCCN=C(N)N)n3cc(C[C@@H](C)CC)nn3)CC2)n1 the results were MC4R antagonist 42.2*, PfGluPho inh 50.6, MC4R ag barr -2.0, B2AR ag 57.0* and ABHD5-PLIN5 inh 55.1*.
Screening [O-]/[N+](=C\c1ccncc1)c1ccc(Br)cc1 returned MC4R antagonist 0.8, PfGluPho inh 91.0*, MC4R ag barr -2.5, B2AR ag 5.7 and ABHD5-PLIN5 inh -13.6.
`COc1ccc(CCC(C)NCCc2ccc(Cl)cc2Cl)cc1` (centres undefined) gave MC4R antagonist -4.5, PfGluPho inh -1.3, MC4R ag barr 9.2*, B2AR ag 5.3 and ABHD5-PLIN5 inh 7.7.
Screening Cn1c(Cc2cccs2)nnc1SCC(=O)Nc1ccc(F)cc1F returned MC4R antagonist 10.3, PfGluPho inh 8.8, MC4R ag barr -1.3, B2AR ag -7.0 and ABHD5-PLIN5 inh 0.3.
Screening Cc1ccc(C(=O)OCC(=O)Nc2ccccc2C(F)(F)F)cc1S(=O)(=O)N1CCCCC1 returned MC4R antagonist 5.6, PfGluPho inh 16.8, MC4R ag barr -4.3, B2AR ag 10.7 and ABHD5-PLIN5 inh -2.5.
For Cc1cccc(/C=N/NC(=O)c2cc(-c3cccnc3)nc3c2c(C)nn3-c2ccccc2)c1 the results were MC4R antagonist 1.9, PfGluPho inh 0.3, MC4R ag barr -0.9, B2AR ag 103.4* and ABHD5-PLIN5 inh 3.4.
`CCC(NC(=O)COc1cc2c(c3oc(=O)c(C)c(C)c13)CCC(C)(C)O2)C(=O)O` (centres undefined) gave MC4R antagonist -4.1, PfGluPho inh 15.7, MC4R ag barr -0.7, B2AR ag -4.0 and ABHD5-PLIN5 inh -15.6.
For O=C(O)CC(c1cccc2ccccc12)N1Cc2ccccc2C1=O (centres undefined) the results were MC4R antagonist 2.6, PfGluPho inh -13.5, MC4R ag barr -1.2, B2AR ag -2.0 and ABHD5-PLIN5 inh -1.6.
`COc1ccc(N2C(=O)CC(Sc3nnnn3-c3ccc(F)cc3)C2=O)cc1` (centres undefined) gave MC4R antagonist 24.9, PfGluPho inh 33.0, MC4R ag barr -1.2, B2AR ag 16.8 and ABHD5-PLIN5 inh 52.4*.
Screening CC(=O)Nc1cccc(C(=O)/C=C/c2ccco2)c1 returned MC4R antagonist -1.8, PfGluPho inh 48.0, MC4R ag barr -0.8, B2AR ag -4.1 and ABHD5-PLIN5 inh 28.5*.
Cc1nc2ccccn2c1C(=O)N=Nc1c(O)n(CCC(C)C)c2ccccc12 was read as MC4R antagonist 16.9, PfGluPho inh 33.1, MC4R ag barr 1.7, B2AR ag 45.4* and ABHD5-PLIN5 inh -3.7.
Screening COc1ccc(N(C(=O)Cc2cccs2)C(C(=O)NC2CCCC2)c2ccncc2)cc1OC (centres undefined) returned MC4R antagonist 0.3, PfGluPho inh 25.9, MC4R ag barr -1.8, B2AR ag -7.4 and ABHD5-PLIN5 inh -3.3.
Screening CC1=C(C(=O)OC2CCCCC2)C(c2ccccc2Br)NC(=O)N1 (centres undefined) returned MC4R antagonist 7.9, PfGluPho inh -22.6, MC4R ag barr 8.2*, B2AR ag 2.4 and ABHD5-PLIN5 inh -6.7.
For Cc1cccn2c(=O)c3cc(C(=O)NC4CCCCC4)c(=N)n(Cc4ccc(F)cc4)c3nc12 the results were MC4R antagonist 4.9, PfGluPho inh 49.7, MC4R ag barr -2.1, B2AR ag 77.9* and ABHD5-PLIN5 inh -6.4.
For Cc1cccc(NS(=O)(=O)c2ccc(NC(=O)CN(c3cc([N+](=O)[O-])ccc3C)S(C)(=O)=O)cc2)c1 the results were MC4R antagonist 1.8, PfGluPho inh -1.2, MC4R ag barr 1.2, B2AR ag 30.1 and ABHD5-PLIN5 inh 32.0*.
FC(F)(F)c1cccc(NC(=S)N2CCN(c3cccc(C(F)(F)F)c3)CC2)c1 was read as MC4R antagonist 1.7, PfGluPho inh -1.2, MC4R ag barr 9.2*, B2AR ag 5.9 and ABHD5-PLIN5 inh -10.7.
For CSc1nc(Sc2ccccc2)c2ccccc2n1 the results were MC4R antagonist 1.0, PfGluPho inh -2.4, MC4R ag barr -1.5, B2AR ag 0.1 and ABHD5-PLIN5 inh -2.1.
Cc1cc(C)n2c(=O)c3ccc(Cl)cc3nc2c1C#N was read as MC4R antagonist 9.1, PfGluPho inh -3.9, MC4R ag barr -1.8, B2AR ag -7.7 and ABHD5-PLIN5 inh 1.5.
For O=C(NCCO)c1ccc(Cl)c(Cl)c1 the results were MC4R antagonist 4.3, PfGluPho inh 6.4, MC4R ag barr 0.5, B2AR ag 19.9 and ABHD5-PLIN5 inh -1.9.
Screening CC(C)OC(=O)C(C(=O)C(F)(F)F)c1cc(NS(=O)(=O)c2ccc3ccccc3c2)c2ccccc2c1O (centres undefined) returned MC4R antagonist -0.3, PfGluPho inh 29.5, MC4R ag barr 3.1, B2AR ag 18.4 and ABHD5-PLIN5 inh 41.2*.
`C/C=C/CSc1nc2c(c(=O)[nH]c(=O)n2C)n1Cc1ccc(C)cc1` gave MC4R antagonist -24.3, PfGluPho inh 47.4, MC4R ag barr 8.9*, B2AR ag 7.5 and ABHD5-PLIN5 inh -4.0.
c1ccc(Sc2ccncc2)cc1 was read as MC4R antagonist 1.4, PfGluPho inh 12.0, MC4R ag barr -1.8 and ABHD5-PLIN5 inh -1.4.
For Cc1cc(Nc2ccccc2C(=O)O)n(-c2ccc([N+](=O)[O-])cc2)n1 the results were MC4R antagonist -3.5, PfGluPho inh -22.1, MC4R ag barr 0.8, B2AR ag 5.6 and ABHD5-PLIN5 inh 1.7.
Screening CC(=O)Oc1cccc(/C=C2\Sc3ccccc3C2=O)c1 returned MC4R antagonist 5.3, PfGluPho inh -8.7, MC4R ag barr 0.8, B2AR ag 7.2 and ABHD5-PLIN5 inh 22.0*.
`N#Cc1nc(-c2ccc(Cl)cc2)oc1NCc1cccc2c1OCO2` gave MC4R antagonist 1.9, PfGluPho inh 18.1, MC4R ag barr 8.5*, B2AR ag -0.7 and ABHD5-PLIN5 inh -0.1.
Screening COc1ccc2oc(C(=O)OCC(=O)Nc3ccc(NC(C)=O)cc3)c(C)c2c1 returned MC4R antagonist 0.8, PfGluPho inh 3.1, MC4R ag barr 4.5, B2AR ag -3.7 and ABHD5-PLIN5 inh 2.0.
